Source: paper PMC5617735 (Journal of the American Chemical Society, 2017)
In brackets after ≈: the same amount, converted by molar mass. Non-standard residues stand in square brackets, D forms with d. Residues, ends and D or L forms follow the SMILES beside them. ξ: configuration not given here. *: point of attachment. ξI = CCC(C)C(N)C(=O)O; Butyryl = CCCC(=O)*

Tests used:
[1] = test system: sur cluster (surA and surC transcripts); test: RT-qPCR of sur cluster expression; assay type: cell-based, Streptomyces albus J1074; conditions: for upregulation of surC: at optimal elicitor concentration (~23 μM etoposide, ~30 μM ivermectin), vs DMSO; for elicitor concentration yielding optimal upregulation of sur: dose-response; for elicitor concentration yielding optimal upregulation of sur / induction of surA and surC: RT-qPCR; for induction of surA and surC: wt S. albus, vs DMSO control
In short: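 Wild-type S. albus J1074 cultures were exposed to the test compound, with DMSO as the negative control. surA and surC mRNA were measured by RT-qPCR and expressed as fold-change versus the DMSO control. For the dose-response, concentrations were multiples of a base level: 1x equals 5.7 μM or 7.6 μM final, depending on the elicitor.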

[2] = test system: ΔsurR S. albus secondary metabolite production; test: HPLC-Qtof-MS of sur metabolite production in ΔsurR strain treated with elicitor; assay type: cell-based, Streptomyces albus J1074; conditions: for increase in the production of surugamide I: HPLC-Qtof-MS; for upregulation of acyl-surugamide A / upregulation of albucyclone A: estimate based on lower limit of detection
[3] = test system: S. albus; test: Growth inhibition of S. albus by elicitors; assay type: cell-based, Streptomyces albus J1074
[4] = test system: surR; test: RT-qPCR of surR expression upon elicitor exposure; assay type: cell-based, Streptomyces albus J1074; conditions: wt S. albus, vs DMSO control
[5] = test system: Pseudomonas aeruginosa PAO1; test: Antibacterial assay; assay type: cell-based; conditions: read-out: IC50, Pseudomonas aeruginosa PAO1
[6] = test system: Bacillus subtilis 168; test: Antibacterial assay; assay type: cell-based; conditions: read-out: IC50, Bacillus subtilis 168
[7] = test system: Saccharomyces pombe; test: Antifungal assay; assay type: cell-based; conditions: read-out: IC50, Saccharomyces pombe
[8] = test system: Saccharomyces cerevisiae; test: Antifungal assay; assay type: cell-based; conditions: read-out: IC50, Saccharomyces cerevisiae
[9] = test system: Staphylococcus aureus Newman; test: Antibacterial assay; assay type: cell-based; conditions: read-out: IC50, Staphylococcus aureus Newman
[10] = biological target: cathepsin B (Homo sapiens, UniProt P07858); test: Cathepsin B inhibition assay; assay type: biochemical; conditions: read-out: Half-maximal inhibitory concentration (IC50), Cathepsin B Inhibition
[11] = test system: Enterococcus faecalis OG1RF; test: Antibacterial assay; assay type: cell-based; conditions: read-out: IC50, Enterococcus faecalis OG1RF
[12] = test system: E. coli K12; test: Antibacterial assay; assay type: cell-based; conditions: read-out: IC50, E. coli K12
[13] = test system: strains tested; test: Antibacterial and antifungal assays; assay type: cell-based
[14] = test system: recA and lexA; test: RT-qPCR of SOS response genes recA and lexA; assay type: cell-based, Streptomyces albus J1074; conditions: S. albus

| Compound | IC50 [5] [µM] | IC50 [6] [µM] | IC50 [7] [µM] | IC50 [8] [µM] | IC50 [9] [µM] | IC50 [10] [µM] | IC50 [11] [µM] | IC50 [12] [µM] | also measured |
| --- | --- | --- | --- | --- | --- | --- | --- | --- | --- |
| COc1cc([C@@H]2c3cc4c(cc3[C@@H](O[C@@H]3O[C@@H]5CO[C@@H](C)O[C@H]5[C@H](O)[C@H]3O)[C@H]3COC(=O)[C@H]23)OCO4)cc(OC)c1O [etoposide] | – | – | – | – | – | – | – | – | upregulation of surC [1]: ~ 10 fold; elicitor concentration yielding optimal upregulation of sur [1]: ~ 23 μM; induction of surA and surC [1]: 3 fold; increase in the production of surugamide I [2]: > 35 fold; upregulation of acyl-surugamide A [2]: > 40 fold; upregulation of albucyclone A [2]: > 50 fold; IC50 ([3]; Streptomyces albus, read-out: half-maximal inhibitory concentration (IC50) on S. albus): 10 µg/mL (≈ 17 µM); down-regulation of surR expression [4]: 2–2.5 fold |
| surugamide J [compound 14] | > 100 | > 100 | > 100 | > 100 | > 100 | > 100 | > 100 | > 100 | – |
| albucyclone A [compound 16] | – | – | – | – | – | > 100 | – | – | – |
| albuquinone A [compound 22] | > 100 | > 100 | > 100 | > 100 | > 100 | – | > 100 | > 100 | antibiotic activity against the strains tested [13]: did not reveal significant antibiotic activity |
| CC(C)[C@@]1(NC(=O)[C@@H]2C[C@@H]3c4cccc5[nH]cc(c45)C[C@H]3N(C)C2)O[C@@]2(O)[C@@H]3CCCN3C(=O)[C@H](Cc3ccccc3)N2C1=O [dihydroergocristine] | – | – | – | – | – | – | – | – | induction of surA and surC [1]: 3 fold |
| CC[C@@H](C)[C@H]1NC(=O)[C@H](C(C)C)NC(=O)[C@@H](C)NC(=O)[C@H](C(C)C)NC(=O)[C@@H](CC(C)C)NC(=O)[C@@H](Cc2ccccc2)NC(=O)[C@H]([C@@H](C)CC)NC(=O)[C@H](CCCCN)NC1=O [compound 11, surugamide G] (cyclo(I[dF][dL]V[dA]V[dI]K)) | > 100 | > 100 | > 100 | > 100 | > 100 | > 100 | > 100 | > 100 | – |
| albucyclone F [compound 21] | > 100 | > 100 | > 100 | > 100 | > 100 | > 100 | > 100 | > 100 | – |
| CCCC(=O)NCCCC[C@@H]1NC(=O)C(C(C)CC)NC(=O)C(C(C)CC)NC(=O)[C@@H](C)NC(=O)C(C(C)CC)NC(=O)[C@@H](CC(C)C)NC(=O)[C@@H](Cc2ccccc2)NC(=O)[C@H]([C@@H](C)CC)NC1=O (stereo partly drawn) [compound 15, acyl-surugamide A] (cyclo(I[dF][dL][ξI][dA][ξI][ξI]K(Butyryl))) | > 100 | 21.7 | 32.5 | 3.5 | 27.4 | 43.3 | > 100 | > 100 | – |
| surugamide I [compound 13] | – | – | – | – | – | 9 | – | – | – |
| ivermectin | – | – | – | – | – | – | – | – | induction of recA and lexA [14]: no changes; upregulation of surC [1]: 4.5 fold; elicitor concentration yielding optimal upregulation of sur [1]: ~ 30 μM; induction of surA and surC [1]: 3 fold; increase in the production of surugamide I [2]: > 35 fold; upregulation of acyl-surugamide A [2]: > 40 fold; upregulation of albucyclone A [2]: > 50 fold; inhibition of S. albus growth ([3]; at the concentrations employed): did not inhibit S. albus growth; down-regulation of surR expression [4]: 2–2.5 fold |
| CC[C@@H](C)[C@H]1NC(=O)[C@H](C(C)C)NC(=O)[C@@H](C)NC(=O)[C@H](C(C)C)NC(=O)[C@@H](CC(C)C)NC(=O)[C@@H](Cc2ccccc2)NC(=O)[C@H](C(C)C)NC(=O)[C@H](CCCCN)NC1=O [compound 12, surugamide H] (cyclo(KV[dF][dL]V[dA]V[dI])) | – | – | – | – | – | 12.4 | – | – | – |
